According to ChEMBL document CHEMBL1147003, “Anti-Plasmodium activity of imidazole-dioxolane compounds” (Bioorg Med Chem Lett, 2006):

What was measured:
[1] = test system: CHO; assay: Cytotoxicity against CHO cell line; type: functional, cell-based, Cricetulus griseus
Summary of the method: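 CHO cells in RPMI-1640 with 10% FBS, 25 mM HEPES and gentamicin, grown to 50% confluency before compounds added in DMSO. Viability after 24 h by MTT (1 mg/mL), 30 min further incubation, medium removed, DMSO added, absorbance at 540 nm. Run in quadruplicate. IC50 by non-linear regression.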

[2] = test system: CHO; assay: Selectivity index as IC50 CHO/IC50 Plasmodium falciparum; type: functional
[3] = test system: Plasmodium falciparum; assay: Antimalarial activity against Plasmodium falciparum; type: functional, organism-based
Summary of the method: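 pLDH read-out of P. falciparum growth. Compounds in DMSO (10 mg/mL) serially diluted twofold in duplicate. Non-synchronous culture added at 5% hematocrit, 2% parasitemia. Incubated 72 h at 37 °C under 95% N2/3% CO2/2% O2. Sample of resuspended wells mixed with pLDH assay mixture, absorbance at 540 nm after 1 h. IC50 from non-linear regression, mean ± SD of four independent assays.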

Row | IC50 ([3]; Plasmodium falciparum) [µM] | IC50 [3] [µM] | SMILES | IC50 ([1]; Cricetulus griseus, CHO) [µM] | Ratio IC50 [2] | IC50 ([1]; cho) [µM]
1 | 0.34 |  | C[C@@H]1CO[C@@](CCc2ccccc2)(Cn2ccnc2)O1.Cl | 668 | 2226.7 | 
2 | 8.3 |  | CCC(COC(C)=O)n1ccnc1 (stereo unspecified) | 1850 | 222.7 | 
3 |  | 1.2 | Cc1ccc(S(=O)(=O)OC[C@@H]2CO[C@](CCc3ccc(Cl)cc3)(Cn3ccnc3)O2)cc1 |  | 3.2 | 3.8
4 | 0.06 |  | Oc1ccc(SC[C@@H]2CO[C@@](CCc3ccc(Cl)cc3)(Cn3ccnc3)O2)cc1 | 10.9 | 181.6 | 
5 | 2.9 |  | Cc1ccc(S(=O)(=O)OC[C@@H]2CO[C@@](CCc3ccc(Cl)cc3)(Cn3ccnc3)O2)cc1 | 8 | 2.8 | 
6 | 2.8 |  | Cc1ccc(S(=O)(=O)OC[C@H]2CO[C@](CCc3ccc(Cl)cc3)(Cn3ccnc3)O2)cc1 | 13 | 4.6 | 
7 | 1.9 |  | Cc1ccc(S(=O)(=O)OC[C@H]2CO[C@@](CCc3ccc(Cl)cc3)(Cn3ccnc3)O2)cc1 | 5.7 | 3 | 
8 | 2.1 |  | CSC[C@@H]1CO[C@@](CCc2ccc(Cl)cc2)(Cn2ccnc2)O1.Cl | 9.3 | 4.7 | 
9 | 20 |  | Cl.FC[C@@H]1CO[C@@](CCc2ccc(Cl)cc2)(Cn2ccnc2)O1 | 24 | 1.2 | 
10 | 1.3 |  | Cl.Cl.Nc1ccc(OC[C@@H]2CO[C@@](CCc3ccc(Cl)cc3)(Cn3ccnc3)O2)cc1 | 14 | 10.8 | 
11 | 1.1 |  | Cl.Oc1ccc(OC[C@@H]2CO[C@@](CCc3ccc(Cl)cc3)(Cn3ccnc3)O2)cc1 | 0.9 | 0.8 | 
12 | 3.5 |  | COc1ccc(SC[C@@H]2CO[C@@](CCc3ccc(Cl)cc3)(Cn3ccnc3)O2)cc1.Cl | 3.7 | 1.1 | 
13 | 2.5 |  | Cl.Clc1ccc(CC[C@@]2(Cn3ccnc3)OC[C@@H](CSc3ccc(Cl)cc3)O2)cc1 | 3.3 | 1.3 | 
14 | 9 |  | Cl.OC[C@@H]1CO[C@@](CCc2ccc(Cl)cc2)(Cn2ccnc2)O1 | 227 | 25.2 | 
15 | 3.3 |  | Cl.Clc1ccc(CC[C@@]2(Cn3ccnc3)OC[C@@H](CSc3ccccc3)O2)cc1 | 7 | 2.1 | 
16 | 0.9 |  | Cl.Clc1ccc(CC[C@@]2(Cn3ccnc3)OC[C@@H](CSc3ccc(Br)cc3)O2)cc1 | 12 | 13.3 | 
17 | 0.8 |  | COc1ccc(OC[C@@H]2CO[C@](CCc3ccc(Cl)cc3)(Cn3ccnc3)O2)cc1.Cl | 15 | 18.8 | 
18 | 1.2 |  | Cl.Clc1ccc(CC[C@]2(Cn3ccnc3)OC[C@@H](CSc3ccc4ccccc4c3)O2)cc1 | 9 | 7.5 | 
19 | 38 |  | COc1ccc(CCC(O)Cn2ccnc2)cc1.Cl (stereo unspecified) | 116 | 3.1 | 
20 | 4.1 |  | C[C@H]1CO[C@@](CCc2ccc(Cl)cc2)(Cn2ccnc2)O1.Cl | 39 | 9.5 | 
21 | 18 |  | C[C@H]1CO[C@](CCc2ccc(Cl)cc2)(Cn2ccnc2)O1.Cl | 82 | 4.6 | 

Row | IC50 ([3]; Plasmodium falciparum) [µM] | IC50 [3] [µM] | SMILES | IC50 ([1]; Cricetulus griseus, CHO) [µM] | Ratio IC50 [2] | IC50 ([1]; cho) [µM]
22 | 7 |  | C[C@@H]1CO[C@@](CCc2ccc(Cl)cc2)(Cn2ccnc2)O1.Cl | 51 | 7.3 | 
23 | 3.3 |  | Cl.Nc1ccccc1SC[C@H]1CO[C@](CCc2ccc(Cl)cc2)(Cn2ccnc2)O1 | 6.6 | 2 | 
24 | 1.3 |  | Cl.Nc1ccc(SC[C@@H]2CO[C@@](CCc3ccc(Cl)cc3)(Cn3ccnc3)O2)cc1 | 374 | 287.7 | 
25 | 2.3 |  | Cl.Clc1ccc(CCC2(Cn3ccnc3)SCCS2)cc1 | 25 | 10.9 | 
26 | 2.7 |  | Cl.Cl.Nc1ccc(SC[C@H]2CO[C@@](CCc3ccc(Cl)cc3)(Cn3ccnc3)O2)cc1 | 6 | 2.2 | 
27 | 4.9 |  | Cl.Cl.Clc1ccc(CC[C@@]2(Cn3ccnc3)OC[C@@H](CSc3ccncc3)O2)cc1 | 27 | 5.5 | 
28 | 3 |  | Cl.Nc1ccc(SC[C@H]2CO[C@](CCc3ccc(Cl)cc3)(Cn3ccnc3)O2)cc1 | 254 | 84.7 | 
29 | 70 |  | Cl.OC(CCc1ccc(Cl)cc1)Cn1ccnc1 (stereo unspecified) | 314 | 4.5 | 
30 |  | 0.67 | Cc1ccc(S(=O)(=O)OC[C@@H]2CO[C@](CCc3ccc(Cl)cc3)(Cn3ccnc3)O2)cc1.Cl |  | 10.4 | 7
31 | 0.6 |  | Cl.Cl.Nc1ccccc1SC[C@@H]1CO[C@](CCc2ccc(Cl)cc2)(Cn2ccnc2)O1 | 6 | 10 | 
32 | 0.3 |  | Cl.Cl.Nc1cccc(SC[C@@H]2CO[C@](CCc3ccc(Cl)cc3)(Cn3ccnc3)O2)c1 | 18 | 60 | 
33 | 23 |  | C[C@@H]1CO[C@](CCc2ccc(Cl)cc2)(Cn2ccnc2)O1.Cl | 102 | 4.4 | 
34 | 25 |  | Cl.O=C(CCc1ccc(Cl)cc1)Cn1ccnc1 | 168 | 6.7 | 
35 | 2 |  | Cl.Nc1cccc(SC[C@@H]2CO[C@@](CCc3ccc(Cl)cc3)(Cn3ccnc3)O2)c1 | 10 | 5 | 
36 | 3.9 |  | Cl.Cl.Nc1ccccc1SC[C@@H]1CO[C@@](CCc2ccc(Cl)cc2)(Cn2ccnc2)O1 | 16 | 4.1 | 
37 | 0.8 |  | Cl.Fc1ccc(COC(CCc2ccc(Cl)cc2)Cn2ccnc2)cc1 (stereo unspecified) | 5.3 | 6.6 | 
38 | 2.5 |  | Cl.Nc1cccc(SC[C@H]2CO[C@](CCc3ccc(Cl)cc3)(Cn3ccnc3)O2)c1 | 9.2 | 3.7 | 
39 | 1.2 |  | Cl.Cl.Nc1cccc(SC[C@H]2CO[C@@](CCc3ccc(Cl)cc3)(Cn3ccnc3)O2)c1 | 9 | 7.5 | 
40 | 2.3 |  | Cl.Cl.Nc1ccccc1SC[C@H]1CO[C@@](CCc2ccc(Cl)cc2)(Cn2ccnc2)O1 | 11 | 4.8 | 
41 | 0.8 |  | Cl.Cl.Nc1ccc(SC[C@@H]2CO[C@](CCc3ccc(Cl)cc3)(Cn3ccnc3)O2)cc1 [AZALANSTAT DIHYDROCHLORIDE] | 13 | 16.3 | 

Row | SMILES | IC50 ([3]; Plasmodium falciparum) [µM] | IC50 [3] [µM] | IC50 ([1]; Cricetulus griseus, CHO) [µM] | Ratio IC50 [2] | IC50 ([1]; cho) [µM]
42 | Cl.Clc1ccc(CCC2(Cn3ccnc3)OCCO2)cc1 | 9 |  | 84 | 9.3 | 
